Compounds with a hit are over-represented: about 2% of the library has one in this group of screens.
Rpn11 inh = blocks the human proteasome subunit Rpn11 | AID 588493 | human 26S proteasome, Ub4-pepOG fluorescence polarization; 20S core pre-blocked with epoxomicin | actives 0.59% (n = 360,000) | inhibition, % at 20 µM;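 active = inhibition at 20 µM, scaled to each plate's controls, above about 33%, limit read from the data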
ATG4B inh = ATG4B (human) cysteine protease inhibition | ATG4B cleavage of LC3-PLA2, NBD-HPC fluorescence, 1 h | inhibition, % at 8.33 µM | actives 0.51% (n = 340,000) | AID 504462; in the data active = inhibition above about 40%
Target sequence (Q9Y4P1 whole entry, looked up): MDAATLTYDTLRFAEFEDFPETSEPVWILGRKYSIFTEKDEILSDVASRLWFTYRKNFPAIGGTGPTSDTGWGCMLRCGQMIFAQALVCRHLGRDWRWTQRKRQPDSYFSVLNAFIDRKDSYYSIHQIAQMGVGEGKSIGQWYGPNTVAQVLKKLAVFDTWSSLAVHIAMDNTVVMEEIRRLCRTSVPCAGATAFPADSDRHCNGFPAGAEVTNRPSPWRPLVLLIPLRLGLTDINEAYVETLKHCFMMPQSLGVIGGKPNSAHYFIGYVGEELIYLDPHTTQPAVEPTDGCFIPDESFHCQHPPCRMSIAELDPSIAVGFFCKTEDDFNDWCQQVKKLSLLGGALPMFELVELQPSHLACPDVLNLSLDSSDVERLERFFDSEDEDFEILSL
SENP1 FRET inh = blocks the human SENP1 SUMO protease catalytic domain; recombinant SENP1 catalytic domain, CyPet-SUMO1-YPet FRET cleavage; AID 624204; actives 0.21% (n = 360,000); inhibition, % at 10 µM;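 active = inhibition at least 30% at 10 µM, raw YFP signal under a set limit, fluorescence ratio 0.5 to 1.5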;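 note: 0% = enzyme with DMSO and 100% = no enzyme wells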
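Material: hSENP1 catalytic domain, recombinant; medium: Tris pH 8 with BME, BSA, NP40 and catalase; compound: single concentration of 10 µM compound, 0.5% DMSO final; technique: FRET read of cyan and yellow fluorescence; timing: 50 min enzyme reaction, room temperature, light-protected; reagent: SFCypet-SUMO1-SFYpet substrate at 25 nM; control set: no-enzyme low, enzyme-DMSO high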
HNF4A DNA FP = change in binding of human HNF4 alpha to DNA; P41235; HNF4a-FITC DNA binding, fluorescence polarization, 1 h; activity change, % at 10 µM; actives 0.3% (n = 360,000); AID 1224865; in the data active = activity change above about 30%, passing the limit was not always enough
TPT1 inh = blocks Candida albicans tRNA 2'-phosphotransferase | recombinant caTPT1, FP RNA substrate dephosphorylation | inhibition, % at 5 µM | actives 0.81% (n = 300,000);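 active = inhibition above the mean of all tested compounds plus 3 SD, set per screening campaign, cut at about 24% in these data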;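 note: plate controls were DMSO alone for no effect and ferristatin control at 100 nM for full effect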
CSN deneddyl inh = blocks human CSN-mediated cullin deneddylation. Q92905. Purified CSN, SCF-Nedd8-OG deneddylation, fluorescence polarization. inhibition, % at 12.5 µM. actives 0.38% (n = 360,000). AID 651999;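 active = pattern-corrected inhibition above about 35%, with an unprinted fluorescence ratio check between 0.5 and 1.5, limit read from the data, passing the limit was not always enough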;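 note: 0% = enzyme with substrate and 100% = substrate without enzyme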
Target sequence (Q92905 whole entry, looked up, one chain of several): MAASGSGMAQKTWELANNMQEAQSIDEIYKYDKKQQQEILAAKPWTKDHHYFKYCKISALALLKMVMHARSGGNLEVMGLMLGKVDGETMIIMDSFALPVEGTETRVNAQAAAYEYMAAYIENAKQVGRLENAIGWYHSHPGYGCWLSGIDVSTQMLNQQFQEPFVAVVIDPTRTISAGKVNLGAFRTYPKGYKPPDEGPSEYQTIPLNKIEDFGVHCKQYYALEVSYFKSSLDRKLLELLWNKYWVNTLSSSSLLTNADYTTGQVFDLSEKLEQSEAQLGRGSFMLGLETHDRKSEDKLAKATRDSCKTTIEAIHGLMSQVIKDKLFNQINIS
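test system = HEK293T-derived human Csn5 enzyme | amount = 0.24 nM Csn5 enzyme, final concentration | medium = Tris/NaCl/DTT buffer, pH 7.5 | schedule = 90 min reaction at room temperature | signal = FP | evaluation = inhibition of Csn5 cleavage, % | compound dosing = single dose of 12.5 µM compound with 0.25% DMSO | probe or stimulus = 10 nM SCFSkp2-Nedd8OG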
TPT1 inh confirm = confirmation of Candida albicans TPT1 inhibitors | shares compounds with TPT1 inh | recombinant caTPT1, fluorescence polarization, RNase T1 coupled | inhibition, % at 5 µM | actives 74% (n = 2,400);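 active = inhibition above the primary screen limit, the mean inhibition of all tested compounds plus 3 SD, cut at about 25% in these data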
RNase T1 inh = RNase T1 inhibition in TPT1 counter-screen | RNase T1 cleavage, fluorescence polarization, 1536-well | shares compounds with TPT1 inh | inhibition, % at 5 µM | actives 83% (n = 2,400);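 active = inhibition above the solvent-only control well mean plus 3 SD, limit set per screening run, cut at about 23% in these data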;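 note: plate controls were DMSO wells with enzyme for no effect and wells without RNase T1 for full effect; inhibitors block cleavage so intact labeled substrate keeps polarization high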
Numbers without * were called inactive; nt = not tested or not shown.

SMILES | Rpn11 inh | ATG4B inh | SENP1 FRET inh | HNF4A DNA FP | TPT1 inh | CSN deneddyl inh | TPT1 inh confirm | RNase T1 inh
O=[N+]([O-])c1ccc2c(c1)CO[C@@]21O[C@H](CCO)C[C@H](O)[C@H]1O | -2 | nt | 4 | 2 | nt | 0 | nt | nt
C=CCn1c(SCC(=O)N2c3ccccc3Sc3ccccc32)nnc1-c1ccco1 | 4 | -2 | 2 | 0 | -1 | -5 | nt | nt
C[C@@H]1CN([C@H](C)CO)C(=O)CCCn2nncc2CO[C@@H]1CN(C)S(=O)(=O)c1ccc(F)cc1 | -4 | nt | -1 | -3 | nt | 1 | nt | nt
CSC1=NSC2=NC(=O)/C(=C/c3coc4ccccc4c3=O)C(=N)N12 | 28 | 13 | -25 | 42 | 52* | -96 | 60* | 62*
CCc1ccc(OCC(=O)N/N=C/c2cc([N+](=O)[O-])ccc2N2CCCCCC2)cc1 | 19 | -8 | -33 | 5 | 1 | 5 | nt | nt
CNc1ccc(Br)cc(C(=O)/C=C/c2ccc(Cl)cc2Cl)c1=O | 38 | 20 | -14 | 9 | 69* | 30 | 58* | 72*
Cc1c(NC(=O)c2cc3ccccc3o2)c(=O)n(-c2ccccc2)n1C | -1 | -2 | 0 | 1 | 0 | 2 | nt | nt
CCC1=NN(C(=O)c2ccc(C)cc2)C(O)(c2ccc(Br)cc2)C1 (stereo not given) | -4 | 3 | 7 | 2 | -2 | 1 | nt | nt
Cc1ccc2c(c1)-c1c(ssc1=S)C(C)(C)N2C(=O)c1ccco1 | 5 | -23 | -1 | -4 | 2 | 2 | nt | nt
CC1(C)Cc2c(c(N3CCOCC3)nc3sc(-c4ccc(C(=O)O)o4)c(N)c23)CO1 | nt | -5 | -24 | 85* | 33* | 62* | 35* | 47*
Cc1cccc(C(=O)Nc2ccc(C(=O)N/N=C/c3ccco3)cc2)c1 | -15 | 1 | -3 | -9 | 0 | 11 | nt | nt
Cc1ccc(S(=O)(=O)N2CCCCC2)cc1NC(=O)C1COc2ccccc2O1 (stereo not given) | -3 | nt | 2 | 2 | nt | 5 | nt | nt
CC(=O)c1cc(NC(=O)c2ccc(C)cc2)c(=O)oc1/C=C/N(C)C | nt | 7 | 9 | 96* | 156* | 61* | 134* | 135*
O=C(CCN1C(=O)/C(=C\C=C\c2ccccc2)SC1=S)Nc1ccc(C(=O)O)cc1 | 16 | 4 | -11 | 4 | 18 | 17 | nt | nt
COc1cc(/C=N/NC(=O)c2sc(N)c(C#N)c2C)ccc1O | 0 | -12 | -5 | 2 | 54* | -8 | 2 | 10
CC(=O)C1=C(C)NC(SCC(=O)c2ccc(-c3ccccc3)cc2)=C(C#N)C1c1cccnc1 (stereo not given) | nt | nt | nt | nt | 30* | nt | 39* | 50*
CCOc1cc(/C=C2\CN(CC)C/C(=C\c3ccc(O)c(OCC)c3)C2=O)ccc1O | 8 | -8 | 12 | 2 | 4 | 5 | nt | nt
N#CC1(C#N)C2=C(CCCC2)NC(c2ccccc2)C1(C#N)C#N (stereo not given) | nt | nt | nt | nt | 30* | nt | 25* | 34*
Cc1ccc(CNC(=O)CC(C)S(=O)(=O)c2ccc3c(c2)NC(=O)CO3)cc1 (stereo not given) | -4 | 3 | 0 | -7 | -1 | -2 | nt | nt
O=C(NN1C(=O)/C(=C/c2ccc(O)cc2)SC1=S)c1ccccc1O | nt | 10 | 81 | 106* | 55* | 101 | 65* | 72*
COc1cccc(-c2cn3nc(C)c(C)nc3n2)c1 | 28 | -9 | -25 | 8 | 45* | 3 | 45* | 55*
c1ccc(-c2ccccc2OCCCCN2CCCCC2)cc1 | -2 | 6 | 2 | 3 | 51* | 0 | 4 | 9
CC(=O)Nc1ccc(N=Cc2c(O)ccc3ccccc23)cc1 | nt | -8 | -25 | 77* | 46* | 42 | 46* | 79*
CC(=O)Nc1sc(/C(C#N)=C\c2cccc(Cl)c2)nc1-c1ccc(C)cc1 | nt | -8 | -27 | 32 | 36* | 39 | 36* | 48*
OC[C@@H]1CC[C@@H](Cc2ccc(-c3ccccc3)cc2)O1 | -2 | 0 | 3 | 1 | nt | 5 | nt | nt
SMILES | Rpn11 inh | ATG4B inh | SENP1 FRET inh | HNF4A DNA FP | TPT1 inh | CSN deneddyl inh | TPT1 inh confirm | RNase T1 inh
O=C1C=C(c2cccc(Cl)c2)C[C@@H](c2ccc(Cl)cc2)C1 | 0 | 5 | 1 | -2 | nt | 0 | nt | nt
Cn1nccc1C(=O)N/N=C/c1c(O)ccc2ccccc12 | 23 | -13 | -20 | 26 | 37* | 6 | 44* | 49*
CC1=CC2=NC(=O)/C(=C/c3coc4ccc(Cl)cc4c3=O)C(=N)N2O1 | nt | 4 | -43 | 55 | 78* | 11 | 73* | 77*
COc1ccccc1N1C(=O)C(Cl)=C(Nc2ccccc2O)C1=O | nt | -34 | 46* | 10 | nt | 23 | nt | nt
O=C(COC(=O)/C=C/c1ccccc1Cl)NC(=O)NCc1ccccc1 | 3 | 1 | 2 | -1 | nt | -2 | nt | nt
Cc1ccc([C@@H]2CC=C(C(=O)O)[C@H](c3ccccc3F)N2S(=O)(=O)c2ccccc2C)cc1 | 4 | 1 | 0 | 2 | nt | 2 | nt | nt
CCN(CC)C(=O)C1=C(C)N(CCCN2CCCC2=O)C(=O)C(CC(=O)NCc2cccc3ccccc23)C1 (stereo not given) | -4 | nt | 0 | 1 | nt | 0 | nt | nt
CC(=N)c1c(O)c2ccccc2oc1=O | -4 | -7 | -3 | 0 | 27* | 1 | 4 | 5
COc1ccc(N2CCN(C(=O)c3ccc4c(c3)NC(=O)C(CSCc3cccc(F)c3)N4)CC2)cc1 (stereo not given) | nt | nt | nt | nt | 85* | nt | 8 | 14
COC(=O)C1CC(=O)c2ccsc2C1 (stereo not given) | 4 | -2 | 1 | -3 | 64* | -1 | 1 | 4
COc1ccc(N=Cc2c(O)ccc3ccccc23)cc1 | nt | -11 | -28 | 72* | 112* | 51* | 90* | 110*
Nc1nonc1C(=O)N/N=C/c1cc(Br)ccc1O | nt | -2 | nt | nt | 33* | nt | 30* | 38*
Cc1ccc2nc(SCC(=O)Nc3ccc4sc(C)nc4c3)c(C#N)cc2c1 | 8 | 2 | 6 | 3 | 25* | 0 | 6 | 10
O=C1/C(=C\c2ccc(O)cc2)SC(=S)N1Cc1ccccc1 | nt | 3 | 59 | 94* | 75* | 96 | 83* | 84*
COc1ccccc1C(=O)N=Nc1c(O)[nH]c2ccc([N+](=O)[O-])cc12 | 5 | -20 | -4 | -2 | nt | 0 | nt | nt
CC1CCC(NC(=O)C2CC(=O)N(c3ccc(Cl)cc3)C2)CC1 (stereo not given) | -2 | -8 | -1 | 0 | -3 | -5 | nt | nt
Oc1sc(C=Nc2ccc(F)cc2)c2ccccc12 | nt | -9 | -18 | 36* | 128* | 12 | 110* | 109*
